{"data": "Results collected from several papers", "cell line": "MDA-MB-231", "effect on": "cell growth or viability", "note": "Each line is one published result; the experiments were not run side by side."}
{"SMILES": "COc1cccc2c1C(=O)c1c(O)c3c(c(O)c1C2=O)C[C@@](O)(C(=O)CO)C[C@@H]3O[C@H]1C[C@H](N)[C@H](O)[C@H](C)O1", "assay": "MTT", "setting": "72 h", "endpoint": "EC50", "value": "0.022 µM"}
{"SMILES": "CNC(=O)c1cc(Oc2ccc(NC(=O)Nc3ccc(Cl)c(C(F)(F)F)c3)cc2)ccn1", "assay": "MTT", "setting": "25 µM, 24 h", "endpoint": "viability", "value": "24.3%"}
{"SMILES": "O=C(NN=Cc1ccc(Br)cc1)C1CC(=O)N(c2ccc(F)cc2F)C1 (stereo not drawn)", "assay": "MTT", "setting": "72 h", "endpoint": "EC50", "value": "22.6 µM"}
{"SMILES": "C[C@H](N)C(=O)Nc1ccccc1/N=c1\\cc(-c2ccc3c(c2)OCCO3)oc2c(N)cccc12", "assay": "CCK-8", "setting": "1 µM", "endpoint": "inhibition", "value": "-1.6%"}
{"SMILES": "Nc1nc(S)nc(O)c1N=Cc1cn(-c2ccccc2)nc1-c1ccc(Cl)cc1", "setting": "48 h", "endpoint": "CC50", "value": "18.4 µM"}
{"SMILES": "NCCC(=O)Nc1ccc(/N=c2\\cc(-c3ccc4c(c3)OCO4)oc3ccccc23)cc1", "assay": "CCK-8", "setting": "1 µM", "endpoint": "inhibition", "value": "5.95%"}
{"SMILES": "O=C(Nc1ccc(Cl)cc1)Nc1ccc(Oc2nc3ccccc3n3cnnc23)cc1", "assay": "MTT", "setting": "3.125 µM, 24 h", "endpoint": "viability", "value": "100%"}
{"SMILES": "NCCC(=O)Nc1ccccc1/N=c1\\cc(-c2ccc3c(c2)OCCO3)oc2cc(F)ccc12", "assay": "CCK-8", "setting": "1 µM", "endpoint": "inhibition", "value": "52.9%"}
{"SMILES": "Nc1nc(S)nc(O)c1N=Cc1cn(-c2ccccc2)nc1-c1ccccc1", "setting": "48 h", "endpoint": "CC50", "value": "> 20 µM"}
{"SMILES": "COCCC(=O)Nc1ccccc1/N=c1\\cc(-c2ccc3c(c2)OCO3)oc2ccccc12", "assay": "CCK-8", "setting": "1 µM", "endpoint": "inhibition", "value": "8.73%"}
{"SMILES": "Cc1ccc(C=NNC(=O)C2CC(=O)N(c3ccc(F)cc3F)C2)cc1 (stereo not drawn)", "assay": "MTT", "setting": "72 h", "endpoint": "EC50", "value": "22.8 µM"}
{"SMILES": "O=C(Nc1ccccc1)Nc1ccc(Oc2nc3ccccc3n3cnnc23)cc1", "assay": "MTT", "setting": "50 µM, 24 h", "endpoint": "viability", "value": "59.2%"}
